Consider ten molecules from ChEMBL document CHEMBL1137958, “2('),3(')-didehydro-2('),3(')-dideoxynucleosides are degraded to furfuryl alcohol under acidic conditions” (Bioorg Med Chem Lett, 2004).

The structures appear in SMILES notation. pEC50, pIC50: −log10 of the molar value.

Data set [1] in a line: Estimated half-life at 20 degree C in 0.05 M pH 2 NaH2PO4 buffer. Type of data set: ADME. As to conditions: phosphate buffer. In outline: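 About 1 mg of nucleoside was dissolved in 0.05 M NaH2PO4 (pH 2.0) and stirred at ambient temperature for 24 h. Samples taken at 1 and 24 h were analysed by reverse-phase C18 HPLC, eluting with a gradient of 0.05 M triethylammonium bicarbonate to 70% acetonitrile. Half-life was estimated from the HPLC data, and TLC was run at 24 h.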

A short description of data set [2]: The anti-HIV-1 activity was assayed in activated human peripheral blood mononuclear (PBM) cells, relative to RVT. Type of data set: functional.
Data set [3] in a line: Cytotoxicity was determined in PBM cells, relative to RVT. Type of data set: functional, cell-based. As to conditions: Homo sapiens, PBMC.
In data set [4] the test system is CCRF-CEM. Put plainly: Cytotoxicity was determined in CEM cells, relative to RVT. Format: functional, cell-based. The conditions noted are these: Homo sapiens.
The subject of data set [5] is Vero. As to the kind of experiment: Cytotoxicity was determined in Vero cells, relative to RVT. As to conditions: Chlorocebus sabaeus. Format: functional, cell-based.

A word on the half-life: it is how long it takes for the measured level to halve. As to `Nc1nc(O)c2ncn(C3C=CC(CO)O3)c2n1` (centres undefined), the half-life in data set [1] was below 2 min.

Consider `Cc1cn([C@H]2C=C[C@@H](CO)O2)c(=O)[nH]c1=O` [STAVUDINE], for which the half-life in data set [1] was 50000 min.

One may read the pEC50 as −log10 of the EC50, conventionally taken in molar units. Lower therefore signals a large EC50. Broadly, the EC90 is the point of the concentration-response curve where the effect stands at 90%. A low value points to an effect from little substance. Usually pIC50 stands for −log10 of the IC50, conventionally taken in molar units. A lower pIC50 goes with a high IC50. In data set [2], `Cc1cn([C@H]2C[C@H](N=[N+]=[N-])[C@@H](CO)O2)c(=O)[nH]c1=O` [ZIDOVUDINE] had a pEC50 of 8.70 and an EC90 of 0.02 µM. For the same molecule, the pIC50 in data set [3] was below 4.00.

Consider `OCc1ccco1` [FURFURYL ALCOHOL], for which the negative logarithm of the IC50 (pIC50) in data set [4], in data set [3] and in data set [5] was below 4.00 each time. In data set [2], this molecule showed a pEC50 below 4.00. In data set [2], this molecule had an EC90 above 100 µM.

With `Nc1nc(NC2CC2)c2ncn(C3C=CC(CO)O3)c2n1` (centres undefined), the half-life in data set [1] was 41 min.

`Nc1nc(=O)n([C@@H]2C=C[C@H](CO)O2)cc1F` [ELVUCITABINE]: in data set [1], the half-life was 45 min. Also, the pIC50 in data set [4], in data set [3] and in data set [5] was below 4.00 each time. Besides, the pEC50 in data set [2] is 7.17. The EC90 in data set [2] came out at 1.9 µM.

For `Cc1c[nH]c(=O)[nH]c1=O` [THYMINE], the pIC50 in data set [4], in data set [3] and in data set [5] was below 4.00 throughout.

As for `C[C@@H]1C[C@@H]([C@H](O)CC2CC(=O)NC(=O)C2)C(=O)[C@@H](C)C1` [CYCLOHEXIMIDE], the negative logarithm of the IC50 (pIC50) was 7.10 in data set [4], 6.34 in data set [3] and 6.28 in data set [5].

In the case of `Nc1nc2[nH]cnc2c(=O)[nH]1` [GUANINE], the pIC50 in data set [4] is 4.19; in data set [3], below 4.00; in data set [5], 4.26.

`Nc1nc(=O)[nH]cc1F` [FLUCYTOSINE]: the pIC50 in data set [4] was below 4.00; in data set [3], at most 4.00; in data set [5] it was below 4.00.
